Experimental data reported in PMC7112006 (Bioorganic Chemistry, 2010).

Columns and labels:
[1] = target: T1, human recombinant thymidine phosphorylase (Homo sapiens, UniProt P19971); assay: Thymidine phosphorylase assay, conversion to the free base; assay type: biochemical; conditions: purified recombinant enzyme, 100 μM substrate, 20, 40 and 60 min; data not shown
T1 sequence (P19971 11-482): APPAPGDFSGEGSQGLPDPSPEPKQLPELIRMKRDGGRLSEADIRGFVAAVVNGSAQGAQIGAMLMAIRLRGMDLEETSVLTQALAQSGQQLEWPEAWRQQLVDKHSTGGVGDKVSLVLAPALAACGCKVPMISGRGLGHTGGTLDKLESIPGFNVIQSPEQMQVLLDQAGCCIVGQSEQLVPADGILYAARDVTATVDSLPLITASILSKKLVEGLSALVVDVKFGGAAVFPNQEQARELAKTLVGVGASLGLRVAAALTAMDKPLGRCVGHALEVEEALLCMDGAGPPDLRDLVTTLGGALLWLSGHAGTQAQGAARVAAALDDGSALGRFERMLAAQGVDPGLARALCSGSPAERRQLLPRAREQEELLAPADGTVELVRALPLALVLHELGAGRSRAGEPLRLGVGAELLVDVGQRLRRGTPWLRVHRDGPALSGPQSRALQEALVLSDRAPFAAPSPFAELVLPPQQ
Method in brief: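 Aliquots taken at 20, 40 and 60 min and heat-inactivated at 95 °C for 3 min. Free base quantified by RP-8 HPLC with phosphate/heptane sulfonate (pH 3.2) to acetonitrile gradient; UV detection at 267 nm.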

[2] = target: uridine phosphorylase type 1 (Homo sapiens, UniProt Q16831); assay: Uridine phosphorylase assay, conversion to the free base; assay type: biochemical; conditions: purified recombinant enzyme, 100 μM substrate, 20, 40 and 60 min; data not shown
Method in brief: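 Samples taken at 20, 40 and 60 min and heated at 95 °C for 3 min. Nucleoside and free base separated on RP-8 HPLC with phosphate/heptane sulfonate (pH 3.2) to acetonitrile gradient; UV detection at 267 nm.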

[3] = system: human T-lymphocyte cells (Molt4/C8); assay: Cytostatic assay, inhibition of tumor cell proliferation; assay type: cell-based; conditions: Molt4/C8, read-out: IC50 (50% inhibitory concentration, tumor cell proliferation)

uridine phosphorylase type 1, sequence (Q16831 whole entry): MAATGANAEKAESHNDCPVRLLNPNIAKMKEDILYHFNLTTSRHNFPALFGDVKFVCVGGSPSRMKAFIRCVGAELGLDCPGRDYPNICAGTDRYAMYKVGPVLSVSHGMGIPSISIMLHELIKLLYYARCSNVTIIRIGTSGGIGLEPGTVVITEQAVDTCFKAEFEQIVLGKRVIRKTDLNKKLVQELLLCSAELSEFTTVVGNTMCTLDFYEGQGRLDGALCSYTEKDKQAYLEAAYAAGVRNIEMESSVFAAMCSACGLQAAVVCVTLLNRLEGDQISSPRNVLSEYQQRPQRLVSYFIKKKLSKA

Row | IC50 [3] | Structure (SMILES) | also measured
1 | – | Cc1cn([C@H]2C[C@H](O)[C@@H](CO)O2)c(=O)[nH]c1=O [thymidine] | hydrolysis to the free pyrimidine base by thymidine phosphorylase (TPase) [1]: readily converted
2 | – | O=c1ccn([C@@H]2O[C@H](CO)[C@@H](O)[C@H]2O)c(=O)[nH]1 [uridine] | hydrolysis to the free pyrimidine base by uridine phosphorylase type I (UPase) [2]: readily converted
3 | 183 ± 24 µM | Nc1ncnc2c1ncn2[C@@H]1O[C@H](CO)[C@@H](O)[C@H](F)[C@H]1O [3g, 9-(3-Deoxy-3-fluoro-β-D-glucopyranosyl)adenine] | –
4 | 163 ± 21 µM | Nc1ccn([C@@H]2O[C@H](CO)[C@@H](O)[C@H](F)[C@H]2O)c(=O)n1 [3f, 1-(3-Deoxy-3-fluoro-β-D-glucopyranosyl)cytosine] | –
